# Assays:
# [1] = test system: Schizosaccharomyces pombe; experiment: Inhibition of growth metabolism of Schizosaccharomyces pombe ACCC 20047 assessed as growth rate constant at 20 mg/L at 32 degC by TAM air microcalorimetry; format: functional
# Method in brief: (§1)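 Cells seeded at 1×10⁶ cells/mL with compound at a range of concentrations. Heat output recorded continuously in a TAM Air isothermal microcalorimeter. Growth rate constant k taken from power-time curves. I = (k0 − kc)/k0 × 100%, and IC50 is the concentration giving I = 50%. n = 3.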
# [2] = test system: K562; experiment: Inhibition of growth metabolism of human K562 cells assessed as growth rate constant at 7 mg/L at 37 degC by TAM air microcalorimetry; format: functional
# Method in brief: (§2)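 K562 cells in supplemented RPMI 1640 (10% FBS) seeded at 1×10⁶ cells/mL with compound at graded concentrations. Heat flow recorded in real time in an eight-channel isothermal microcalorimeter (TAM Air). Rate constant k derived from thermogenic growth curves. Inhibition ratio I = (k0 − kc)/k0 × 100% relative to untreated cells, and IC50 is the concentration at I = 50%. Mean ± S.D., n = 3.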
# [3] = test system: K562; experiment: Inhibition of growth metabolism of human K562 cells assessed as growth rate constant at 8 mg/L at 37 degC by TAM air microcalorimetry; format: functional; method in brief: as §2
# [4] = test system: K562; experiment: Inhibition of growth metabolism of human K562 cells assessed as growth rate constant at 11 mg/L at 37 degC by TAM air microcalorimetry; format: functional; method in brief: as §2
# [5] = test system: Schizosaccharomyces pombe; experiment: Inhibitive ratio of growth metabolism of Schizosaccharomyces pombe ACCC 20047 at 40 mg/L at 32 degC by TAM air microcalorimetry (reference value: 0%); format: functional; method in brief: as §1
# [6] = test system: K562; experiment: Inhibition of growth metabolism of human K562 cells at 37 degC by TAM air microcalorimetry; format: functional, cell-based; method in brief: as §2
# [7] = test system: K562; experiment: Inhibition of growth metabolism of human K562 cells assessed as growth rate constant at 6 mg/L at 37 degC by TAM air microcalorimetry; format: functional; method in brief: as §2
# [8] = test system: K562; experiment: Inhibitive ratio of growth metabolism of human K562 cells at 11 mg/L at 37 degC by TAM air microcalorimetry (reference value: 0%); format: functional; method in brief: as §2
# [9] = test system: Schizosaccharomyces pombe; experiment: Inhibitive ratio of growth metabolism of Schizosaccharomyces pombe ACCC 20047 at 400 mg/L at 32 degC by TAM air microcalorimetry (reference value: 0%); format: functional; method in brief: as §1
# [10] = test system: Schizosaccharomyces pombe; experiment: Inhibitive ratio of growth metabolism of Schizosaccharomyces pombe ACCC 20047 at 80 mg/L at 32 degC by TAM air microcalorimetry (reference value: 0%); format: functional; method in brief: as §1
# [11] = test system: Schizosaccharomyces pombe; experiment: Inhibition of growth metabolism of Schizosaccharomyces pombe ACCC 20047 assessed as growth rate constant at 240 mg/L at 32 degC by TAM air microcalorimetry; format: functional; method in brief: as §1
# [12] = test system: Schizosaccharomyces pombe; experiment: Inhibition of growth metabolism of Schizosaccharomyces pombe ACCC 20047 assessed as growth rate constant at 40 mg/L at 32 degC by TAM air microcalorimetry; format: functional; method in brief: as §1
# [13] = test system: K562; experiment: Inhibition of growth metabolism of human K562 cells assessed as growth rate constant at 4 mg/L at 37 degC by TAM air microcalorimetry; format: functional; method in brief: as §2
# [14] = test system: Schizosaccharomyces pombe; experiment: Inhibition of growth metabolism of Schizosaccharomyces pombe ACCC 20047 at 32 degC by TAM air microcalorimetry; format: functional, organism-based; method in brief: as §1
# [15] = test system: K562; experiment: Inhibitive ratio of growth metabolism of human K562 cells at 4 mg/L at 37 degC by TAM air microcalorimetry (reference value: 0%); format: functional; method in brief: as §2
# [16] = test system: Schizosaccharomyces pombe; experiment: Inhibition of growth metabolism of Schizosaccharomyces pombe ACCC 20047 assessed as growth rate constant at 320 mg/L at 32 degC by TAM air microcalorimetry; format: functional; method in brief: as §1
# [17] = test system: Schizosaccharomyces pombe; experiment: Inhibition of growth metabolism of Schizosaccharomyces pombe ACCC 20047 assessed as growth rate constant at 160 mg/L at 32 degC by TAM air microcalorimetry; format: functional; method in brief: as §1
# [18] = test system: Schizosaccharomyces pombe; experiment: Inhibition of growth metabolism of Schizosaccharomyces pombe ACCC 20047 assessed as growth rate constant at 80 mg/L at 32 degC by TAM air microcalorimetry; format: functional; method in brief: as §1
# [19] = test system: Schizosaccharomyces pombe; experiment: Inhibitive ratio of growth metabolism of Schizosaccharomyces pombe ACCC 20047 at 320 mg/L at 32 degC by TAM air microcalorimetry (reference value: 0%); format: functional; method in brief: as §1
# [20] = test system: K562; experiment: Inhibitive ratio of growth metabolism of human K562 cells at 8 mg/L at 37 degC by TAM air microcalorimetry (reference value: 0%); format: functional; method in brief: as §2
# [21] = test system: Schizosaccharomyces pombe; experiment: Inhibition of growth metabolism of Schizosaccharomyces pombe ACCC 20047 assessed as growth rate constant at 400 mg/L at 32 degC by TAM air microcalorimetry; format: functional; method in brief: as §1
# [22] = test system: Schizosaccharomyces pombe; experiment: Inhibitive ratio of growth metabolism of Schizosaccharomyces pombe ACCC 20047 at 160 mg/L at 32 degC by TAM air microcalorimetry (reference value: 0%); format: functional; method in brief: as §1
# [23] = test system: K562; experiment: Inhibitive ratio of growth metabolism of human K562 cells at 6 mg/L at 37 degC by TAM air microcalorimetry (reference value: 0%); format: functional; method in brief: as §2
# [24] = test system: K562; experiment: Inhibition of growth metabolism of human K562 cells assessed as growth rate constant at 9 mg/L at 37 degC by TAM air microcalorimetry; format: functional; method in brief: as §2
# [25] = test system: K562; experiment: Inhibitive ratio of growth metabolism of human K562 cells at 9 mg/L at 37 degC by TAM air microcalorimetry (reference value: 0%); format: functional; method in brief: as §2
# [26] = test system: K562; experiment: Inhibitive ratio of growth metabolism of human K562 cells at 7 mg/L at 37 degC by TAM air microcalorimetry (reference value: 0%); format: functional; method in brief: as §2
# [27] = test system: Schizosaccharomyces pombe; experiment: Inhibitive ratio of growth metabolism of Schizosaccharomyces pombe ACCC 20047 at 240 mg/L at 32 degC by TAM air microcalorimetry (reference value: 0%); format: functional; method in brief: as §1
# [28] = test system: Schizosaccharomyces pombe; experiment: Inhibitive ratio of growth metabolism of Schizosaccharomyces pombe ACCC 20047 at 20 mg/L at 32 degC by TAM air microcalorimetry (reference value: 0%); format: functional; method in brief: as §1
smiles,measurement,setting,value
COc1ccc(C(=O)C(C)C(C)C(=O)c2ccc(OC)c(OC)c2)cc1OC (stereo not drawn),Activity,[1],0.00479 min⁻¹
same,Activity,[2],3.6261 ×10⁻⁴ /min
same,Activity,[3],2.2866 ×10⁻⁴ /min
same,Activity,[4],1.681 ×10⁻⁴ /min
same,inhibition at 40 µg/mL,[5],-4.05%
same,IC50,[6],8.57 µg/mL
same,Activity,[7],3.9703 ×10⁻⁴ /min
same,inhibition at 11 µg/mL,[8],57.3%
same,inhibition at 400 µg/mL,[9],83%
same,inhibition at 80 µg/mL,[10],-3.6%
same,Activity,[11],0.00341 min⁻¹
same,Activity,[12],0.00462 min⁻¹
same,Activity,[13],4.4893 ×10⁻⁴ /min
same,IC50,[14],290 µg/mL
same,inhibition at 4 µg/mL,[15],-13.9%
same,Activity,[16],0.00163 min⁻¹
same,Activity,[17],0.00421 min⁻¹
same,Activity,[18],0.0046 min⁻¹
same,inhibition at 320 µg/mL,[19],63.3%
same,inhibition at 8 µg/mL,[20],42%
same,Activity,[21],0.00075 min⁻¹
same,inhibition at 160 µg/mL,[22],5.18%
same,inhibition at 6 µg/mL,[23],-0.78%
same,Activity,[24],1.7435 ×10⁻⁴ /min
same,inhibition at 9 µg/mL,[25],55.8%
same,inhibition at 7 µg/mL,[26],7.96%
same,inhibition at 240 µg/mL,[27],23.2%
same,inhibition at 20 µg/mL,[28],-7.88%
